From ChEMBL document CHEMBL1151265, “Steroidal saponins from Smilax medica and their antifungal activity” (2005)
≈ marks a conversion by molar mass, not a printed value.

Legend:
Type in all cases: functional
[1] = test system: Candida albicans; test: Antifungal activity against Candida albicans after 48 hrs by spectrophotometry; settings: for MIC: Candida albicans, 48 h
How it was run: (§1)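 Broth microdilution MIC against pathogenic human yeast strains. Saponin in malt extract broth (malt extract 15 g, peptone 5 g per L), final 3.12-200 µg/mL, serial dilution, triplicate wells. Each well inoculated with 10 µL of 10^4 CFU/mL suspension, incubated 30 °C for 48 h, growth read at 630 nm. MIC is the lowest concentration with no visible growth.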

[2] = test system: Candida tropicalis; test: Antifungal activity against Candida tropicalis after 48 hrs by spectrophotometry; settings: for MIC: Candida tropicalis, 48 h; how it was run: as §1
[3] = test system: Nakaseomyces glabratus; test: Antifungal activity against Candida glabrata after 48 hrs by spectrophotometry; settings: for MIC: Nakaseomyces glabratus, 48 h; how it was run: as §1

Structure (SMILES) | MIC [1] | MIC [2] | MIC [3] | Activity [1] | Activity [2] | Activity [3]
CC(=O)N1CCN(c2ccc(OCC3COC(Cn4ccnc4)(c4ccc(Cl)cc4Cl)O3)cc2)CC1 (stereo not given) [KETOCONAZOLE] | 0.78 µg/mL (≈ 1.47 µM) | 1.56 µg/mL (≈ 2.94 µM) | 0.78 µg/mL (≈ 1.47 µM) |  |  | 
CO[C@]1(CC[C@@H](C)CO[C@@H]2O[C@H](CO)[C@@H](O)[C@H](O)[C@H]2O)O[C@H]2C[C@H]3[C@@H]4CC[C@@H]5C[C@@H](O[C@@H]6O[C@H](CO[C@@H]7O[C@H](CO)[C@@H](O)[C@H](O)[C@H]7O)[C@@H](O[C@@H]7O[C@H](CO)[C@@H](O)[C@H](O)[C@H]7O)[C@H](O)[C@H]6O[C@@H]6O[C@H](CO)[C@@H](O)[C@H](O)[C@H]6O)CC[C@]5(C)[C@H]4CC[C@]3(C)[C@H]2[C@@H]1C |  |  |  | >200 µg/mL | >200 µg/mL | >200 µg/mL
C[C@@H]1CC[C@@]2(OC1)O[C@H]1C[C@H]3[C@@H]4CC[C@@H]5C[C@@H](O[C@@H]6O[C@H](CO[C@@H]7O[C@H](CO)[C@@H](O)[C@H](O)[C@H]7O)[C@@H](O[C@@H]7O[C@H](CO)[C@@H](O)[C@H](O)[C@H]7O)[C@H](O)[C@H]6O)CC[C@]5(C)[C@H]4CC[C@]3(C)[C@H]1[C@@H]2C | 25 µg/mL (≈ 27.7 µM) | 50 µg/mL (≈ 55.4 µM) | 12.5 µg/mL (≈ 13.8 µM) |  |  | 

Now from value to molecule, other results behind:

MIC [1] | MIC [2] | MIC [3] | Structure (SMILES) | Activity [1] | Activity [2] | Activity [3]
25 µg/mL (≈ 23.5 µM) | 50 µg/mL (≈ 46.9 µM) | 12.5 µg/mL (≈ 11.7 µM) | C[C@@H]1CC[C@@]2(OC1)O[C@H]1C[C@H]3[C@@H]4CC[C@@H]5C[C@@H](O[C@@H]6O[C@H](CO[C@@H]7O[C@H](CO)[C@@H](O)[C@H](O)[C@H]7O)[C@@H](O[C@@H]7O[C@H](CO)[C@@H](O)[C@H](O)[C@H]7O)[C@H](O)[C@H]6O[C@@H]6O[C@H](CO)[C@@H](O)[C@H](O)[C@H]6O)CC[C@]5(C)[C@H]4CC[C@]3(C)[C@H]1[C@@H]2C |  |  | 
25 µg/mL (≈ 27.7 µM) | 50 µg/mL (≈ 55.4 µM) | 25 µg/mL (≈ 27.7 µM) | C[C@@H]1CC[C@@]2(OC1)O[C@H]1C[C@H]3[C@@H]4CC[C@@H]5C[C@@H](O[C@@H]6O[C@H](CO[C@@H]7O[C@H](CO)[C@@H](O)[C@H](O)[C@H]7O)[C@@H](O)[C@H](O)[C@H]6O[C@@H]6O[C@H](CO)[C@@H](O)[C@H](O)[C@H]6O)CC[C@]5(C)[C@H]4CC[C@]3(C)[C@H]1[C@@H]2C [DISPOROSIDE A] |  |  | 
